Rows were chosen to be rich in hits. Some 3.8% of all compounds tested hit in one or more screens of this group.
Beta cell apopt = beta cell apoptosis inhibition; INS-1E cytokine-induced death, ATP luminescence, 48 h; percent of positive-control rescue, neutral wells zero; actives 0.8% (n = 300,000); protection from apoptosis, % (test concentration not listed);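 active = Every replicate reaches about 75%, or at least half do and their mean reaches it too, limit read from the data; inconclusive = At least half of replicates reach the limit but their mean does not; inactive = Under half of replicates reach the limit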;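 note: 0% = cytokine-treated negative control wells and 100% = positive control rescue; higher means more ATP so stronger rescue from cytokine killing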
MC4R antag cAMP = antagonists of human melanocortin 4 receptor (MC4R) | P32245 | MC4R-expressing cells, MTII-stimulated cAMP, LANCE TR-FRET | inhibition, % at 6.5 µM | actives 0.48% (n = 360,000) | AID 540295;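 active = inhibition above its plate's cutoff, the mean of tested wells on that plate plus 3 SD, cut at about 29% in these data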;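 note: 0% = Melanotan II alone and 100% = Melanotan II plus saturating MCL0020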
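Material: human MC4R-expressing U2OS cells. Probe or stimulus: Melanotan II challenge. Dosing: 6.5 µM single dose. Times: 30-min compound, 1-h challenge, 1-h detection, room temperature. Technique: TR-FRET with Eu-cAMP and labeled anti-cAMP, 671 nm. Replication: singlicate.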
ANO1 block = inhibitors of mouse TMEM16A calcium-activated chloride channel | HEK293 TMEM16A/YFP iodide influx fluorescence, ionomycin | actives 1.2% (n = 310,000) | normalized B-score (activity score, 25-100; higher = stronger inhibition) at 10 µM;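 active = ratio plate-corrected score three or more library SD toward inhibition, starting fluorescence score within five deviations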;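 note: score derived from kinetic fluorescence span divided by baseline fluorescence per well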
Target sequence (Q8BHY3 whole entry, looked up): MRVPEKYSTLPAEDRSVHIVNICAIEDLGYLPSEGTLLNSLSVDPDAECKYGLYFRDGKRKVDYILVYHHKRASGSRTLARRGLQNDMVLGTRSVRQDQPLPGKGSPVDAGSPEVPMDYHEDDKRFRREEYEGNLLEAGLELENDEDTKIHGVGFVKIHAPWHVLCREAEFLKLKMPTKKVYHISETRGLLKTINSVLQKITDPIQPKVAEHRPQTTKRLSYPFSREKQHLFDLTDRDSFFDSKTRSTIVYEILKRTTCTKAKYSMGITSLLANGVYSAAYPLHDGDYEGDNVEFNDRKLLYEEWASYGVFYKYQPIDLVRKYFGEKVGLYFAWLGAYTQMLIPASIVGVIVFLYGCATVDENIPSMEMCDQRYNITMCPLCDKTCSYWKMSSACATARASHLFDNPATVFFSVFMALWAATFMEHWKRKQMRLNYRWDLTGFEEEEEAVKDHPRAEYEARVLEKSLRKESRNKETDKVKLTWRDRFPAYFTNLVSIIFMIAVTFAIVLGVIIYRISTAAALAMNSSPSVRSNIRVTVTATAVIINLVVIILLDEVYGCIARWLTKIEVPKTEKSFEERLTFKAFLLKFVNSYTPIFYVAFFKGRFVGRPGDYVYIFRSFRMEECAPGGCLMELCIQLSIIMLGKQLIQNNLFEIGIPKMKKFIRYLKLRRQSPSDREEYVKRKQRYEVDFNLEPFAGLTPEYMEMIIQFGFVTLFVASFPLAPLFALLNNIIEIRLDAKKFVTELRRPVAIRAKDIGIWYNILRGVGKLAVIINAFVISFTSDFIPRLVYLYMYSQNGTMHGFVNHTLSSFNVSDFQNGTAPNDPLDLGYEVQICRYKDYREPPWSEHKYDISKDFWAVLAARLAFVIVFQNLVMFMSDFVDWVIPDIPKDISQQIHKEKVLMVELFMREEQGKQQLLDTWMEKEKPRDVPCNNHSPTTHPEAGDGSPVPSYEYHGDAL
MC4R ag barr = human MC4R agonism via beta-arrestin. P32245. actives 0.98% (n = 360,000). activation, % at 8.9 µM. AID 540308. U2OS MC4R beta-arrestin complementation, luminescence; percent of melanotan II response, DMSO zero;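 active = activation above a per-plate cutoff, the mean activation of sample wells on that plate plus 3 SD, cut at about 8% in these data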
ANO1 activ = mouse TMEM16A channel activation, primary screen; HEK293 TMEM16A/YFP-H148Q/I152L, iodide quench fluorescence; active compounds read low; actives 0.3% (n = 340,000); Q8BHY3; B-score at 10 µM;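 active = fluorescence-ratio B-score plate-corrected deviation score at least 3 library SD below zero, with starting fluorescence score within 5 deviations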;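 note: channel opened by trigger with iodide after compound preincubation; score built on the fluorescence ratio of max minus min over baseline; more negative score means more quench and so TMEM16A activation or potentiation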
CSC inhib = cancer stem cell inhibition | cancer stem cell-like cells viability, luminescence | inhibition, % at 7.5 µM | actives 1.1% (n = 300,000); in the data active = inhibition above about 75%; inconclusive = no clear call, values can overlap the other calls; tested in HMLE shEcad cells
* marks the source's active call; other numbers are inactive results; i = inactive; ? = inconclusive; . = no result given.

SMILES	Beta cell apopt	MC4R antag cAMP	ANO1 block	MC4R ag barr	ANO1 activ	CSC inhib
Cc1cccc(N2C(=O)NC(=O)/C(=C\c3cccn3-c3ccc(Cl)cc3)C2=O)c1	12	1	i	2	i	4
CCCCn1c(=O)c(C(=O)Nc2ccccc2)c(O)c2ccccc21	22	11	i	-2	i	45
CCCCn1c(O)c(C=NC2CCCCC2N)c(=O)[nH]c1=O (centres undefined)	-3	8	i	-2	i	.
Cc1ccc(-n2c(O)c(/C=N/Nc3ccccc3)c(=O)[nH]c2=O)cc1C	-7	.	i	.	.	71
C[C@@H]1O[C@@H](O[C@H]2C[C@@H](O)[C@]3(CO)[C@@H]4C(CC[C@]3(O)C2)[C@@]2(O)CC[C@H](C3COC(=O)C3)[C@@]2(C)C[C@H]4O)[C@H](O)[C@H](O)[C@H]1O (some centres undefined)	0	-4	i	28*	i	83*
CC1CN=C(Nc2ccc(F)cc2)S1 (centres undefined)	-6	-1	i	-2	-4.6*	-6
O=C(Cc1ccc(Cl)c(Cl)c1)NCC1(N2CCOCC2)CCCCC1	10	0	i	0	i	9
CC(=O)O[C@H]1[C@H]2O[C@]23[C@@H]2CC[C@]4(O)C[C@@H](O)CC[C@]4(C)C2CC[C@]3(C)[C@H]1c1ccc(=O)oc1 (some centres undefined)	0	4	.	24*	i	105*
Cc1nn(CC(=O)N2CCC3(CC2)OCCO3)c(=O)c2cc3ccccc3n12	2	14	i	-2	i	-6
Brc1ccc(-[n+]2c(-c3ccccc3)cc(-c3ccccc3)cc2-c2ccccc2)cc1	129*	3	100*	1	i	44
ClC1=C(Cl)C2(Cl)C3C(Cl)C=CC3C1(Cl)C2(Cl)Cl (centres undefined)	-1	17	.	-2	-16*	?
CCCCCCn1c(=O)c(C(=O)Nc2ncccc2C)c(O)c2ccccc21	82*	2	i	2	i	6
CC(C)NC(=O)Cn1cc(C(=O)c2ccccc2F)c2ccccc21	-3	8	i	-2	-5.3*	4
CCCCC/C=C\C/C=C\C/C=C\C/C=C\CCCC(=O)Nc1ccc(O)cc1	.	.	i	.	.	85*
CN1C(=O)/C(=C/C=C/c2ccco2)C(=O)NC1=S	-8	-1	i	3	i	-28
CCN(CC)P(=O)(c1nccn1C)N(CC)CC	-4	-1	i	-2	i	0
CCn1nc(-c2ccccc2)nc2c(=O)n(C)c(=O)nc1-2	108*	-44	i	0	i	-6
C[C@H](CO)N1C[C@H](C)[C@@H](CN(C)C(=O)Oc2ccc3ccccc3c2)OCc2cnnn2CCCC1=O	.	-3	.	-1	.	.
CC1Oc2cc3c(-c4c(O)cc(O)c5c(O)c6c(cc45)OC(C)C(C)C6=O)c(O)cc(O)c3c(O)c2C(=O)C1C (centres undefined)	109*	20	i	9.7*	-9.1*	-3
O=C(N/N=C/c1c(O)n(CCC2=CCCCC2)c(=O)[nH]c1=O)c1ccccc1	8	5	i	1	i	16
C/C(=N\N1CCCCCC1)c1c(O)n(-c2ccccc2C)c(=O)[nH]c1=O	4	6	i	-3	i	-5
O=C1NC(=O)N(Cc2ccccc2)C(=O)/C1=C\C=C\c1ccco1	6	23	i	1	i	?
CCCCCCOc1ccc(CN2CCN(CCO)CC2)cc1	4	3	i	0	i	83*
Cc1ccc[n+](CC(O)Cn2c3ccccc3c3ccccc32)c1 (centres undefined)	-6	-2	i	6	i	6
CCCCCn1c(=O)c(C(=O)NC(C)c2ccccc2)c(O)c2ccccc21 (centres undefined)	109*	3	i	-2	i	34
SMILES	Beta cell apopt	MC4R antag cAMP	ANO1 block	MC4R ag barr	ANO1 activ	CSC inhib
c1ccc(Nc2ccc(Nc3ccccc3)cc2)cc1	4	-3	.	2	i	27
O=P(Oc1ccccc1)(Oc1ccccc1)N1CCN(c2ccc(F)cc2)CC1	78*	13	i	-2	i	2
COC(=O)C1=C(c2ccc3ccccc3c2)C[C@@H]2CC[C@H]1N2C(=O)NCc1ccco1	-7	6	.	-2	i	6
Cc1ccnc(NS(=O)(=O)c2ccc(N=Cc3c(O)n(C)c(=O)n(C)c3=O)cc2)n1	-5	-11	i	0	i	-16
CCCCCn1c(=O)c(C(=O)Nc2cnccn2)c(O)c2ccccc21	73	4	i	-2	-6.5*	0
CC12CCC3C(CCCC4CC(=O)CCC43C)C1CCC2O (centres undefined)	.	4	.	0	i	.
CC(=O)c1c(C)n(Cc2ccccc2Cl)c2ccc(O)cc12	-18	-6	i	-2	i	17
CC1CCC/C=C/C2CC(O)CC2C(O)/C=C/C(=O)O1 (centres undefined)	99*	10	i	-2	i	131*
COc1ccc(-n2c(CN3CCOCC3)nc3ccccc3c2=O)c(OC)c1	1	-2	i	-1	i	-16
Cc1cccc(N2C(=O)NC(=O)/C(=C\C=C\c3ccco3)C2=O)c1	30	14	i	-2	i	?
CC(=O)OC1=CC[C@H]2[C@@H]3CC[C@H]4C[C@H](OC(C)=O)[C@@H](OC(C)=O)C[C@]4(C)[C@H]3CC[C@]12C	2	9	i	1	i	-12
Nc1ccccc1N=Cc1c(O)n(CCC2=CCCCC2)c(=O)[nH]c1=O	97*	4	i	5	i	96*
O=C(NCc1cccnc1)Nc1ccccc1Cl	-2	5	i	-1	i	-8
Cc1ccc(N2C(=O)NC(=O)/C(=C\C=C\c3ccco3)C2=O)cc1	40	9	i	-1	i	79*
CCCCCP(=O)(O)c1ccccc1	1	4	i	0	i	-6
Cc1cc(C)cc(N2C(=O)NC(=O)/C(=C/c3cccn3-c3ccc(Cl)cc3)C2=O)c1	-7	19	i	-1	i	75*
CCc1ccc(NC2=NCCCS2)cc1	-7	17	i	0	i	-7
N#Cc1ccccc1Cn1cc(C(=O)c2ccccc2F)c2ccccc21	4	6	i	-1	i	.
O=C(NC1CN2CCC1CC2)c1cc(Cl)c([N+](=O)[O-])c2nc[nH]c12 (centres undefined)	-6	-3	i	-4	i	-1
CCN1C(=O)C(=Cc2ccc(N3CCOCC3)o2)C(=O)N(CC)C1=S	-19	5	i	-3	-5.5*	-11
O=[N+]([O-])CCO	1	6	.	-1	i	-15
COc1ccc(/C=C/C(=O)c2c(O)n(CCC3=CCCCC3)c(=O)[nH]c2=O)cc1	-5	1	i	1	i	120*
